Compound activity: PubChem, The Scripps Research Institute Molecular Screening Center
VIM-2 inhibitor – inhibitors of Pseudomonas aeruginosa VIM-2 metallo-beta-lactamase; purified VIM-2, nitrocefin hydrolysis, epi-absorbance fluorescence; inhibition, % at 5.6 µM; actives 0.89% (n = 290,000); AID 1527;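 active means inhibition above the mean of all tested compounds plus 3 SD, cutoff set per screening run, cut at about 7.5% in these data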;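 further: red hydrolysis product quenches plate fluorescence so inhibitors raise well fluorescence; 0% = enzyme with DMSO and 100% = DMSO without enzyme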
IMP-1 inh-1 – blocks Pseudomonas aeruginosa IMP-1 metallo-beta-lactamase. actives 0.45% (n = 290,000). inhibition, % at 5.6 µM. AID 1556. purified IMP-1, nitrocefin hydrolysis, epi-absorbance fluorescence;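 active means inhibition above the mean plus 3 SD of all compounds in the same screening run, cut at about 4.5% in these data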;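 further: 0% = IMP-1 with DMSO and 100% = DMSO wells lacking enzyme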
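Assay system: purified recombinant IMP-1 beta-lactamase. Input: IMP-1 0.2 nM before substrate addition. Buffer or medium: Zinc- and detergent-supplemented HEPES buffer, pH 7.1. Schedule: 25 °C, 15 min preincubation, 25 min reaction. Signal: Epi-absorbance fluorescence, 480 nm excitation, 530 nm emission. Evaluation: percent inhibition from optical density relative to buffer-blank wells.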
FID counter – displaces DNA intercalator in HCV helicase counter-screen. DNA fluorescent intercalator displacement, fluorescence. inhibition, % at 7.9 µM. actives 0.17% (n = 290,000). AID 1845; in the data active means inhibition above about 37%;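 further: 0% = vehicle and 100% = reference compound; higher means more ethidium bromide displaced from hairpin DNA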
core dimer inh – blocks dimerization of HCV core protein. TR-FRET GST/Flag-core106 dimerization, 1536-well. inhibition, % at 5 µM. actives 0.33% (n = 300,000). AID 1899;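 active means inhibition above the mean of all tested compounds plus 3 SD, set per screening campaign, cut at about 45% in these data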
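System: GST-tagged and Flag-tagged HCV core protein residues 1-106 / Input: core106 proteins, GST 13.5 nM and Flag 17 nM / Buffer or medium: KF-containing HEPES buffer, pH 7.45, DTT, CHAPS, BSA / Probe or stimulus: Eu-anti-GST and XL665-anti-Flag labelled anti-tag antibodies / Schedule: 4 h, 22.5 °C incubation / Technique: TR-FRET 671 and 617 nm emission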
IMP-1 inh-2 – IMP-1 inhibition, counter-screen for VIM-2 inhibitors; shares compounds with VIM-2 inhibitor; purified IMP-1, nitrocefin hydrolysis, epi-absorbance fluorescence; inhibition, % at 5.6 µM; 1,300 tested, under 10 active; call rule not given here;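 further: 0% = enzyme with vehicle and 100% = vehicle without enzyme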
VIM-2 FRET inh – inhibits VIM-2 in FRET assay to exclude epi-absorbance artifacts. shares compounds with VIM-2 inhibitor. purified VIM-2, CCF2 FRET substrate hydrolysis. inhibition, % at 5.6 µM. actives 23% (n = 1,300);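 active means inhibition above the mean of all tested compounds plus 3 SD, cut at about 19% in these data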;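 further: 0% = VIM-2 plus DMSO and 100% = no enzyme wells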
TEM-1 counter – blocks E. coli TEM-1 beta-lactamase in VIM-2 selectivity screen | shares compounds with VIM-2 inhibitor | Purified TEM-1, nitrocefin hydrolysis, epi-absorbance fluorescence | inhibition, % at 5.6 µM | actives 3% (n = 1,300);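 active means inhibition above that campaign's mean inhibition plus 3 SD, cut at about 0.46% in these data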;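 further: 0% = TEM-1 with DMSO and 100% = TEM-1 with 100 µM potassium clavulanate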
Target sequence (P62593 whole entry, looked up): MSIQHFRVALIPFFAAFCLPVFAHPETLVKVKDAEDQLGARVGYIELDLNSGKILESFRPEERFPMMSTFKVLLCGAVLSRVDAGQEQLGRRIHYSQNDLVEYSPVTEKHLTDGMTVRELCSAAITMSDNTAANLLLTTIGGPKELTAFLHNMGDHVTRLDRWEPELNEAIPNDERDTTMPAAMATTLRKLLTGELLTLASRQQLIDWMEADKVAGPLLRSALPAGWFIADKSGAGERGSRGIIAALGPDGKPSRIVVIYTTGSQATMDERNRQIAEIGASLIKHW
VIM-2 confirm 2 – confirmation of P. aeruginosa VIM-2 metallo-beta-lactamase inhibitors. shares compounds with VIM-2 inhibitor. purified VIM-2, nitrocefin hydrolysis, epi-absorbance. inhibition, % at 5.6 µM. actives 96% (n = 1,300). AID 2187;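 active means inhibition of the VIM-2 beta-lactamase enzyme above about 11% from the earlier first-round screen, limit read from the data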;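 further: 0% = VIM-2 with DMSO and 100% = buffer wells without enzyme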
Active calls of the source: *; x = not tested or not shown. Compounds with a hit are over-represented: about 1.6% of the library has one in this group of screens.

SMILES | VIM-2 inhibitor | IMP-1 inh-1 | FID counter | core dimer inh | IMP-1 inh-2 | VIM-2 FRET inh | TEM-1 counter | VIM-2 confirm 2
Oc1[nH]c2ccccc2c1C=Nc1ccccc1 | 12.3* | -1.0 | -4.7 | -10.1 | -1.7 | 25.0* | -4.2 | 21.0*
CCOc1ccc(CNC(=O)C2Cc3cc(S(=O)(=O)N4CCCC4)ccc3N2C(C)=O)cc1 (configuration not stated) | 25.4* | -0.1 | -34.1 | -6.3 | -3.6 | -2.5 | -3.5 | 0.9
CSCC[C@H](NC(=O)C1CCN(S(=O)(=O)c2ccc(C)cc2)CC1)C(=O)NCC1CCCO1 (some centres not stated) | -3.4 | 0.5 | -23.1 | -4.2 | x | x | x | x
O=C(N/N=C/c1c[nH]c2c1ccc1ccccc12)c1ccc([N+](=O)[O-])cc1 | -2.9 | 2.1 | 14.1 | 27.1 | x | x | x | x
Cc1ccc(-c2cc(-c3ccccc3)c3c(N)c(S(C)(=O)=O)sc3n2)cc1 | -0.4 | -0.4 | -14.6 | 9.8 | x | x | x | x
CCOC(=O)c1cnc2ccc(OCC)cc2c1NCCCN1CCOCC1 | 32.2* | -3.7 | 54.6* | 1.7 | -2.8 | -3.4 | -5.6 | 45.0*
O=C1C(=O)N(Cc2cccnc2)C(c2ccccn2)/C1=C(/O)c1ccc(F)cc1 (configuration not stated) | 52.1* | -2.5 | 0.8 | -8.0 | -2.4 | 75.7* | -6.1 | 68.9*
O=c1c2ccccc2oc2cc(NCCCN3CCOCC3)ccc12 | 16.9* | -0.4 | 5.7 | 1.7 | -2.5 | -8.1 | -11.6 | 21.8*
CSc1sc(C(=O)NC(=O)NCc2ccncc2)c(C)c1-c1ccon1 | 32.4* | -2.5 | -25.3 | 2.1 | -3.1 | -6.7 | -5.6 | 41.6*
COc1ccc(-c2cc(C(F)(F)F)n3nc(C(=O)N4CCN5CCCC5C4)cc3n2)cc1OC (configuration not stated) | 25.7* | -0.8 | -6.7 | 9.5 | -2.7 | 0.1 | -6.0 | 40.0*
N#CC(C(=O)NCc1ccco1)c1nc2ccccc2nc1N1CCOCC1 (configuration not stated) | 0.8 | -2.8 | -5.0 | 4.5 | x | x | x | x
Clc1cccc(Nc2c3c(nc4ncnn24)CCC3)c1 | 3.9 | -3.4 | -13.0 | 2.5 | x | x | x | x
O=C(CSc1nnnn1-c1ccccc1)Nc1ccc(N2CCOCC2)c(Cl)c1 | -1.2 | -3.3 | -5.4 | 7.2 | x | x | x | x
CN1CCN(C(=O)c2ccc(-c3nn(C)c(=O)c4ccccc34)cc2)CC1 | 69.8* | -3.8 | -4.1 | -2.3 | -0.9 | -8.2 | 1.5* | 79.3*
O=C(/C=C/c1ccccc1)N1CCC(c2ccccc2)C1 (configuration not stated) | -3.7 | -4.4 | -30.5 | 8.7 | x | x | x | x
COc1ccccc1CC(=O)N1CCCC1 | -3.6 | -0.5 | -3.7 | 1.4 | x | x | x | x
COc1ccc(S(=O)(=O)N2CCN(C(=O)c3oc4ccccc4c3C)CC2)cc1 | -1.9 | -1.4 | -47.5 | 15.7 | x | x | x | x
CCOc1ccc(C(=O)COC(=O)c2cccc(-n3cnnn3)c2)cc1 | -2.7 | -2.3 | -21.2 | -1.5 | x | x | x | x
Cc1ccccc1NS(=O)(=O)c1ccc(NC(=O)N2CCCCC2)cc1 | -3.5 | -4.5 | -30.9 | 6.7 | x | x | x | x
CC(/C=N/n1c(-c2ccco2)n[nH]c1=S)=C\c1ccccc1 | 13.3* | -3.0 | -21.6 | -4.2 | -3.3 | 39.6* | -7.2 | 23.3*
Oc1ccc(Nc2nc(N3CCCC3)c3ccccc3n2)cc1 | 30.8* | -3.4 | 20.1 | -3.5 | -2.3 | -4.1 | -3.4 | 49.2*
Cc1ccc(S(=O)(=O)Oc2ccc(C(c3c(C)[nH][nH]c3=O)c3c(C)[nH][nH]c3=O)cc2)cc1 | -1.6 | -4.1 | -36.1 | 9.5 | x | x | x | x
CCc1n[nH]c(=S)n1/N=C/c1ccc(NC(C)=O)cc1 | 23.2* | -3.2 | -5.0 | 1.8 | -3.7 | 61.4* | -6.6 | 45.7*
O=C(O)c1ccccc1C(=O)c1ccc(Oc2ccccc2)cc1 | 21.8* | -1.1 | -30.9 | 3.6 | -4.1 | 44.0* | -3.6 | 24.4*
C#CCOCCOCCOCCNc1nc(N2CCN(C(=O)[C@H](CCC(=O)O)n3cc(C(N)CO)nn3)CC2)nc(N2CCN(C(=O)[C@H](Cc3cc4ccccc4[nH]3)n3cc(C(N)[C@H](C)CC)nn3)CC2)n1 (some centres not stated) | -4.2 | -3.6 | 17.7 | -2.9 | x | x | x | x
SMILES | VIM-2 inhibitor | IMP-1 inh-1 | FID counter | core dimer inh | IMP-1 inh-2 | VIM-2 FRET inh | TEM-1 counter | VIM-2 confirm 2
Cc1c(C(=O)NN)sc(=S)n1C | -0.8 | -1.6 | 3.5 | 1.8 | x | x | x | x
Clc1ccc(-c2ccc(CNCc3ccccn3)o2)cc1 | 24.2* | -2.5 | 7.9 | 6.9 | -3.1 | -18.8 | -5.7 | 42.3*
CCOC(=O)c1cnc2ccc(C(=O)OC)cc2c1NCCCN1CCOCC1 | 69.9* | 0.6 | 28.5 | x | -3.9 | -3.1 | -6.0 | 81.7*
CCOc1ccc(Nc2nc(N)c([N+](=O)[O-])c(N3CCN(CC)CC3)n2)cc1 | -3.1 | -5.8 | -0.2 | -15.6 | x | x | x | x
CN1CCN(C(=O)c2ccc(-c3ccccc3)cc2)CC1 | 1.2 | -0.1 | -3.3 | -2.2 | x | x | x | x
COc1ccc(OC)c(C2/C(=C(/O)c3ccccc3)C(=O)C(=O)N2Cc2ccco2)c1 (configuration not stated) | 66.5* | -1.1 | -39.5 | -4.9 | -2.7 | 76.7* | -5.8 | 70.3*
Cn1c(-c2sccc2OCc2ccccc2)n[nH]c1=S | 35.2* | -2.3 | -3.9 | -4.0 | -2.4 | 71.7* | -7.1 | 54.2*
CCc1n[nH]c(=S)n1/N=C/C(C)=C\c1ccccc1 | 57.3* | -2.2 | -24.6 | 3.7 | -4.4 | 83.2* | -10.1 | 70.3*
Cc1nc(SCC(=O)Nc2ccccc2C(F)(F)F)c(C#N)c(C)c1CC(=O)c1ccc(Br)cc1 | -2.1 | -3.4 | -5.0 | 7.3 | x | x | x | x
Cc1nn2c(-c3ccc(S(=O)(=O)N4CCN(C)CC4)o3)nnc2c2ccccc12 | 24.3* | -0.9 | 29.8 | -1.6 | -1.4 | 3.7 | -4.9 | 34.4*
CCOC(=O)c1sc2ncnc(OC)c2c1C | -0.3 | -3.4 | -1.4 | -0.6 | x | x | x | x
CCCCN(CC)CCCNC(=O)c1cc2c(-c3ccc(OC)c(OC)c3)nn(C)c2s1 | 12.7* | -3.7 | 29.0 | -2.5 | -2.6 | 0.7 | -5.0 | 24.3*
CN(C)CCNC(=O)c1ccc(-c2nn(C)c(=O)c3ccccc23)cc1 | 32.3* | -2.9 | 1.1 | -7.0 | -3.1 | -1.4 | -4.6 | 49.9*
CN1CCN(C(=O)CSc2nc(-c3ccco3)cc(C(F)(F)F)n2)CC1 | 42.8* | -0.3 | 4.7 | -2.1 | -3.3 | 2.5 | -5.7 | 57.5*
CCCN(CCC)CCCNC(=O)C1CCN(S(=O)(=O)c2cccc3nsnc23)CC1 | -2.2 | -2.2 | -3.5 | -0.6 | x | x | x | x
CN1CCCC1CCNc1ccc2c(=O)c3ccccc3oc2c1 (configuration not stated) | 17.3* | -2.2 | 20.4 | -6.9 | -2.1 | -12.4 | -13.7 | 27.5*
O=C(COc1ccc2c3c(c(=O)oc2c1)CCC3)NCCCN1CCOCC1 | 24.4* | 0.4 | 7.9 | 1.2 | -2.7 | 2.6 | -6.1 | 31.2*
CCCc1cc(=O)oc2c3c(cc(OCC(=O)NCCCn4ccnc4)c12)OC(C)(C)CC3 | 16.8* | 0.0 | 18.6 | 4.3 | -2.6 | -15.7 | -4.0 | 28.0*
